Results from ChEMBL document CHEMBL1157526, “Development of novel beta-amyloid probes based on 3,5-diphenyl-1,2,4-oxadiazole” (Bioorg Med Chem, 2008).

system: Kidney; experiment: Biodistribution in ddY mouse kidney at 0.5 uCi, iv after 60 mins; type: ADME, organism-based; conditions: in vivo, 1 h
Summary of the method: (§1)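 Normal male-unspecified ddY mice (5-week-old, 22–25 g) given radioiodinated ligand by tail-vein injection, killed at set times post-injection. Organs removed and weighed, radioactivity counted in a gamma counter. Expressed as % injected dose per gram, stomach as % injected dose per organ. Mean (s.d.) of 3–5 animals per time point.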

| SMILES | Drug uptake [% ID/g] |
| --- | --- |
| Nc1ccc(-c2nc(-c3ccc([125I])cc3)no2)cc1 | 5.15 |

system: Pancreas; experiment: Biodistribution in ddY mouse pancreas at 0.5 uCi, iv after 60 mins; type: ADME, organism-based; conditions: in vivo, 1 h; summary of the method: as §1

| SMILES | Drug uptake [% ID/g] |
| --- | --- |
| Nc1ccc(-c2nc(-c3ccc([125I])cc3)no2)cc1 | 2.83 |

system: Stomach; experiment: Biodistribution in ddY mouse stomach at 0.5 uCi, iv after 30 mins; type: ADME, organism-based; conditions: in vivo, 0.5 h; summary of the method: as §1

| SMILES | Drug uptake [% ID/organ] |
| --- | --- |
| Nc1ccc(-c2nc(-c3ccc([125I])cc3)no2)cc1 | 4.05 |

system: Liver; experiment: Biodistribution in ddY mouse liver at 0.5 uCi, iv after 10 mins; type: ADME, organism-based; conditions: in vivo; summary of the method: as §1

| SMILES | Drug uptake [% ID/g] |
| --- | --- |
| Nc1ccc(-c2nc(-c3ccc([125I])cc3)no2)cc1 | 17.37 |

system: Kidney; experiment: Biodistribution in ddY mouse kidney at 0.5 uCi, iv after 30 mins; type: ADME, organism-based; conditions: in vivo, 0.5 h; summary of the method: as §1

| SMILES | Drug uptake [% ID/g] |
| --- | --- |
| Nc1ccc(-c2nc(-c3ccc([125I])cc3)no2)cc1 | 5.86 |

system: Pancreas; experiment: Biodistribution in ddY mouse pancreas at 0.5 uCi, iv after 10 mins; type: ADME, organism-based; conditions: in vivo; summary of the method: as §1

| SMILES | Drug uptake [% ID/g] |
| --- | --- |
| Nc1ccc(-c2nc(-c3ccc([125I])cc3)no2)cc1 | 3.88 |

system: Intestine; experiment: Biodistribution in ddY mouse intestine at 0.5 uCi, iv after 30 mins; type: ADME, organism-based; conditions: in vivo, 0.5 h; summary of the method: as §1

| SMILES | Drug uptake [% ID/g] |
| --- | --- |
| Nc1ccc(-c2nc(-c3ccc([125I])cc3)no2)cc1 | 5.84 |

system: Blood; experiment: Biodistribution in ddY mouse blood at 0.5 uCi, iv after 10 mins; type: ADME, organism-based; conditions: in vivo; summary of the method: as §1

| SMILES | Drug uptake [% ID/g] |
| --- | --- |
| Nc1ccc(-c2nc(-c3ccc([125I])cc3)no2)cc1 | 2.32 |

system: Brain; experiment: Biodistribution in ddY mouse brain at 0.5 uCi, iv after 60 mins; type: ADME, organism-based; conditions: in vivo, 1 h; summary of the method: as §1

| SMILES | Drug uptake [% ID/g] |
| --- | --- |
| Nc1ccc(-c2nc(-c3ccc([125I])cc3)no2)cc1 | 3.29 |

system: Spleen; experiment: Biodistribution in ddY mouse spleen at 0.5 uCi, iv after 60 mins; type: ADME, organism-based; conditions: in vivo, 1 h; summary of the method: as §1

| SMILES | Drug uptake [% ID/g] |
| --- | --- |
| Nc1ccc(-c2nc(-c3ccc([125I])cc3)no2)cc1 | 5.02 |

system: Spleen; experiment: Biodistribution in ddY mouse spleen at 0.5 uCi, iv after 30 mins; type: ADME, organism-based; conditions: in vivo, 0.5 h; summary of the method: as §1

| SMILES | Drug uptake [% ID/g] |
| --- | --- |
| Nc1ccc(-c2nc(-c3ccc([125I])cc3)no2)cc1 | 6.89 |

system: Kidney; experiment: Biodistribution in ddY mouse kidney at 0.5 uCi, iv after 2 mins; type: ADME, organism-based; conditions: in vivo; summary of the method: as §1

| SMILES | Drug uptake [% ID/g] |
| --- | --- |
| Nc1ccc(-c2nc(-c3ccc([125I])cc3)no2)cc1 | 8.24 |

system: Liver; experiment: Biodistribution in ddY mouse liver at 0.5 uCi, iv after 2 mins; type: ADME, organism-based; conditions: in vivo; summary of the method: as §1

| SMILES | Drug uptake [% ID/g] |
| --- | --- |
| Nc1ccc(-c2nc(-c3ccc([125I])cc3)no2)cc1 | 21.36 |

system: Stomach; experiment: Biodistribution in ddY mouse stomach at 0.5 uCi, iv after 60 mins; type: ADME, organism-based; conditions: in vivo, 1 h; summary of the method: as §1

| SMILES | Drug uptake [% ID/organ] |
| --- | --- |
| Nc1ccc(-c2nc(-c3ccc([125I])cc3)no2)cc1 | 5.15 |

system: Heart; experiment: Biodistribution in ddY mouse heart at 0.5 uCi, iv after 30 mins; type: ADME, organism-based; conditions: in vivo, 0.5 h; summary of the method: as §1

| SMILES | Drug uptake [% ID/g] |
| --- | --- |
| Nc1ccc(-c2nc(-c3ccc([125I])cc3)no2)cc1 | 3.48 |

system: Spleen; experiment: Biodistribution in ddY mouse spleen at 0.5 uCi, iv after 2 mins; type: ADME, organism-based; conditions: in vivo; summary of the method: as §1

| SMILES | Drug uptake [% ID/g] |
| --- | --- |
| Nc1ccc(-c2nc(-c3ccc([125I])cc3)no2)cc1 | 6.13 |

system: Liver; experiment: Biodistribution in ddY mouse liver at 0.5 uCi, iv after 30 mins; type: ADME, organism-based; conditions: in vivo, 0.5 h; summary of the method: as §1

| SMILES | Drug uptake [% ID/g] |
| --- | --- |
| Nc1ccc(-c2nc(-c3ccc([125I])cc3)no2)cc1 | 14.89 |

system: Stomach; experiment: Biodistribution in ddY mouse stomach at 0.5 uCi, iv after 10 mins; type: ADME, organism-based; conditions: in vivo; summary of the method: as §1

| SMILES | Drug uptake [% ID/organ] |
| --- | --- |
| Nc1ccc(-c2nc(-c3ccc([125I])cc3)no2)cc1 | 1.7 |

system: Blood; experiment: Biodistribution in ddY mouse blood at 0.5 uCi, iv after 30 mins; type: ADME, organism-based; conditions: in vivo, 0.5 h; summary of the method: as §1

| SMILES | Drug uptake [% ID/g] |
| --- | --- |
| Nc1ccc(-c2nc(-c3ccc([125I])cc3)no2)cc1 | 3.09 |

system: Pancreas; experiment: Biodistribution in ddY mouse pancreas at 0.5 uCi, iv after 30 mins; type: ADME, organism-based; conditions: in vivo, 0.5 h; summary of the method: as §1

| SMILES | Drug uptake [% ID/g] |
| --- | --- |
| Nc1ccc(-c2nc(-c3ccc([125I])cc3)no2)cc1 | 3.36 |

system: Blood; experiment: Biodistribution in ddY mouse blood at 0.5 uCi, iv after 2 mins; type: ADME, organism-based; conditions: in vivo; summary of the method: as §1

| SMILES | Drug uptake [% ID/g] |
| --- | --- |
| Nc1ccc(-c2nc(-c3ccc([125I])cc3)no2)cc1 | 4.55 |

system: Intestine; experiment: Biodistribution in ddY mouse intestine at 0.5 uCi, iv after 60 mins; type: ADME, organism-based; conditions: in vivo, 1 h; summary of the method: as §1

| SMILES | Drug uptake [% ID/g] |
| --- | --- |
| Nc1ccc(-c2nc(-c3ccc([125I])cc3)no2)cc1 | 8.33 |

system: Brain; experiment: Biodistribution in ddY mouse brain at 0.5 uCi, iv after 30 mins; type: ADME, organism-based; conditions: in vivo, 0.5 h; summary of the method: as §1

| SMILES | Drug uptake [% ID/g] |
| --- | --- |
| Nc1ccc(-c2nc(-c3ccc([125I])cc3)no2)cc1 | 3.32 |

system: Heart; experiment: Biodistribution in ddY mouse heart at 0.5 uCi, iv after 10 mins; type: ADME, organism-based; conditions: in vivo; summary of the method: as §1

| SMILES | Drug uptake [% ID/g] |
| --- | --- |
| Nc1ccc(-c2nc(-c3ccc([125I])cc3)no2)cc1 | 4.02 |

system: Liver; experiment: Biodistribution in ddY mouse liver at 0.5 uCi, iv after 60 mins; type: ADME, organism-based; conditions: in vivo, 1 h; summary of the method: as §1

| SMILES | Drug uptake [% ID/g] |
| --- | --- |
| Nc1ccc(-c2nc(-c3ccc([125I])cc3)no2)cc1 | 12.33 |

system: Pancreas; experiment: Biodistribution in ddY mouse pancreas at 0.5 uCi, iv after 2 mins; type: ADME, organism-based; conditions: in vivo; summary of the method: as §1

| SMILES | Drug uptake [% ID/g] |
| --- | --- |
| Nc1ccc(-c2nc(-c3ccc([125I])cc3)no2)cc1 | 3.69 |

system: Heart; experiment: Biodistribution in ddY mouse heart at 0.5 uCi, iv after 2 mins; type: ADME, organism-based; conditions: in vivo; summary of the method: as §1

| SMILES | Drug uptake [% ID/g] |
| --- | --- |
| Nc1ccc(-c2nc(-c3ccc([125I])cc3)no2)cc1 | 9.29 |

system: Intestine; experiment: Biodistribution in ddY mouse intestine at 0.5 uCi, iv after 2 mins; type: ADME, organism-based; conditions: in vivo; summary of the method: as §1

| SMILES | Drug uptake [% ID/g] |
| --- | --- |
| Nc1ccc(-c2nc(-c3ccc([125I])cc3)no2)cc1 | 1.5 |

system: Blood; experiment: Biodistribution in ddY mouse blood at 0.5 uCi, iv after 60 mins; type: ADME, organism-based; conditions: in vivo, 1 h; summary of the method: as §1

| SMILES | Drug uptake [% ID/g] |
| --- | --- |
| Nc1ccc(-c2nc(-c3ccc([125I])cc3)no2)cc1 | 2.99 |

system: Heart; experiment: Biodistribution in ddY mouse heart at 0.5 uCi, iv after 60 mins; type: ADME, organism-based; conditions: in vivo, 1 h; summary of the method: as §1

| SMILES | Drug uptake [% ID/g] |
| --- | --- |
| Nc1ccc(-c2nc(-c3ccc([125I])cc3)no2)cc1 | 3.51 |

system: Stomach; experiment: Biodistribution in ddY mouse stomach at 0.5 uCi, iv after 2 mins; type: ADME, organism-based; conditions: in vivo; summary of the method: as §1

| SMILES | Drug uptake [% ID/organ] |
| --- | --- |
| Nc1ccc(-c2nc(-c3ccc([125I])cc3)no2)cc1 | 0.92 |

system: Brain; experiment: Biodistribution in ddY mouse brain at 0.5 uCi, iv after 10 mins; type: ADME, organism-based; conditions: in vivo; summary of the method: as §1

| SMILES | Drug uptake [% ID/g] |
| --- | --- |
| Nc1ccc(-c2nc(-c3ccc([125I])cc3)no2)cc1 | 2.48 |

system: Kidney; experiment: Biodistribution in ddY mouse kidney at 0.5 uCi, iv after 10 mins; type: ADME, organism-based; conditions: in vivo; summary of the method: as §1

| SMILES | Drug uptake [% ID/g] |
| --- | --- |
| Nc1ccc(-c2nc(-c3ccc([125I])cc3)no2)cc1 | 6.94 |

system: Spleen; experiment: Biodistribution in ddY mouse spleen at 0.5 uCi, iv after 10 mins; type: ADME, organism-based; conditions: in vivo; summary of the method: as §1

| SMILES | Drug uptake [% ID/g] |
| --- | --- |
| Nc1ccc(-c2nc(-c3ccc([125I])cc3)no2)cc1 | 8.87 |

system: Intestine; experiment: Biodistribution in ddY mouse intestine at 0.5 uCi, iv after 10 mins; type: ADME, organism-based; conditions: in vivo; summary of the method: as §1

| SMILES | Drug uptake [% ID/g] |
| --- | --- |
| Nc1ccc(-c2nc(-c3ccc([125I])cc3)no2)cc1 | 3.08 |

system: Brain; experiment: Biodistribution in ddY mouse brain at 0.5 uCi, iv after 2 mins; type: ADME, organism-based; conditions: in vivo; summary of the method: as §1

| SMILES | Drug uptake [% ID/g] |
| --- | --- |
| Nc1ccc(-c2nc(-c3ccc([125I])cc3)no2)cc1 | 1.61 |
